The nature of experiment [1]: Selectivity ratio (alpha2/PNMT).
The target in experiment [2] is T1, Adrenergic receptor alpha-2 (Rattus norvegicus, UniProt P22086+P19328+P22909).
T1 sequence (P22086 whole entry): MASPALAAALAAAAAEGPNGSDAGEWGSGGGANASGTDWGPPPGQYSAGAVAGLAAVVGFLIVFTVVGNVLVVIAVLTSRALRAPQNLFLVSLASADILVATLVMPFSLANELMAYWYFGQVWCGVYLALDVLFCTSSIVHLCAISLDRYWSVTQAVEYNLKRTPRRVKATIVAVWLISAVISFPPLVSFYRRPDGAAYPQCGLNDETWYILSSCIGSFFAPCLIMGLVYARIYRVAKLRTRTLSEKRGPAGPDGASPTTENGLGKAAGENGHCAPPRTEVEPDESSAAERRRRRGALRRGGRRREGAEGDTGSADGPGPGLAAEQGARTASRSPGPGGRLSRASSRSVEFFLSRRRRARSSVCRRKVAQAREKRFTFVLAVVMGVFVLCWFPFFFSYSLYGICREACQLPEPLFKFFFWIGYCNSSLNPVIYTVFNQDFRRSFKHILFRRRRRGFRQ
T1 sequence (P19328 whole entry): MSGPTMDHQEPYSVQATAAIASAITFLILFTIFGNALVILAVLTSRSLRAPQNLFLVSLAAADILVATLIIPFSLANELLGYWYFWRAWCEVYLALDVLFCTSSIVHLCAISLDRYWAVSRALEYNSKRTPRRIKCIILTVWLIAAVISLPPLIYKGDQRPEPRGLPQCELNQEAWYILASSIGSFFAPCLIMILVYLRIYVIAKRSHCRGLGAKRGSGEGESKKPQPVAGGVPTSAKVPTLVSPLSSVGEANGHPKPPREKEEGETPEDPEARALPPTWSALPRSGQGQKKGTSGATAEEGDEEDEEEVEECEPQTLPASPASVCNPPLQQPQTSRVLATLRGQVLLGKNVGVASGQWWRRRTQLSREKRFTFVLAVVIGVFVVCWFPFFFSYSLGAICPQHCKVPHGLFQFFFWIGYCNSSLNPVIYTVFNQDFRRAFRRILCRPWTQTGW
T1 sequence (P22909 whole entry): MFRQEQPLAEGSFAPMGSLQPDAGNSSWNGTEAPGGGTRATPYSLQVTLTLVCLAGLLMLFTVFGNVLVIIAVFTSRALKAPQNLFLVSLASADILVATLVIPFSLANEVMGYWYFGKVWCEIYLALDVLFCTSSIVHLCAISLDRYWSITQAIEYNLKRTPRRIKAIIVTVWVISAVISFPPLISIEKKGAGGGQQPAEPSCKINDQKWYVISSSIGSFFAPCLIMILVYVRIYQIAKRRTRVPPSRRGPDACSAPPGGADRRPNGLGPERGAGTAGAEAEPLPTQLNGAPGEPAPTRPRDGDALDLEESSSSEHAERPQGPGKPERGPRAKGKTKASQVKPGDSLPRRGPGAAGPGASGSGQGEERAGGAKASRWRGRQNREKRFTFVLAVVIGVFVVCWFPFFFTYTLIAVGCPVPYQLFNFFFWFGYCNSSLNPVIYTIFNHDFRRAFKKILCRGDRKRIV
Description: Binding affinity to alpha-2 adrenergic receptor by displacement of [3H]clonidine. The format is protein assay. In outline:
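Male Sprague Dawley rat cortex homogenized, washed thrice by centrifugation in 50 mM Tris/HCl pH 7.7. Incubated with [3H]clonidine (final 2.0 nM) and varied inhibitor concentrations, 25 °C 30 min; GF/B filtration, scintillation counting. Nonspecific binding with 2 uM phentolamine. IC50 by log-probit analysis, converted to Ki via Cheng–Prusoff (Hill coefficients near one).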
On the technique in general: Loss of bound radioactivity is the signal in a displacement assay; it reports binding, not function.

Experiment [3] has as its target T2, Phenylethanolamine N-methyltransferase (Bos taurus, UniProt P10938).
T2 sequence (P10938 whole entry): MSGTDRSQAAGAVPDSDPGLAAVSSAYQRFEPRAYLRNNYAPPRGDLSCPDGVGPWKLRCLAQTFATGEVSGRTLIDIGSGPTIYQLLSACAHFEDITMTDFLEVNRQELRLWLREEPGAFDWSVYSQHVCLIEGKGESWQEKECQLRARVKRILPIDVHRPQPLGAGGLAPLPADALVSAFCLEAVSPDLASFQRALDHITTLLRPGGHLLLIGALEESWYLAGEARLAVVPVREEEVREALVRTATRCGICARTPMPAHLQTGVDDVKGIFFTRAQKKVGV
Kind of experiment: Ability to inhibit phenylethanolamine N-methyl-transferase (PNMT).

Regarding `Clc1ccc2c(c1Cl)CNCC2`, in experiment [1], the Selectivity amounted to 0.095.
Regarding `O=[N+]([O-])c1ccc2c(c1)CNCC(O)C2` (stereo not given), the Ki in experiment [2] is 680000 nM; in experiment [3], 5300 nM. Further, the Selectivity in experiment [1] is 130.
Take `O=[N+]([O-])c1ccc2c(c1)CNCC2CF` (stereo not given): the Ki was 35000 nM in experiment [2] and 2100 nM in experiment [3]. Moreover, in experiment [1], the Selectivity amounted to 17.
Regarding `NS(=O)(=O)c1ccc2c(c1)CNC(CO)C2` (stereo not given), the Selectivity in experiment [1] amounted to 4100.
The same measure, in the same setting: to `COc1ccc2c3c([nH]c2c1)C=NCC3` belongs 4.4.
In the case of `O=[N+]([O-])c1ccc2c(c1)CNCC(F)C2` (stereo not given), the inhibition constant (Ki) in experiment [2] stood at 510000 nM; in experiment [3] it was 540 nM. In experiment [1], the Selectivity was 940.
Turning to `O=[N+]([O-])c1ccc2c(c1)CNC(CF)C2` (stereo not given), in experiment [1], the Selectivity was 140.
Still for that read-out and setting: the value for `NS(=O)(=O)c1ccc2c(c1)CNC(CF)C2` (stereo not given) was 1000.
For the compound `N#Cc1ccc2c(c1)CNCC(F)C2` (stereo not given), the inhibitory constant (Ki) was determined as 100000 nM in experiment [2] and 1300 nM in experiment [3]. Further, the Selectivity in experiment [1] stood at 77.
For `FC1CNCc2ccccc2C1` (stereo not given) the same measures were 93000 nM, 2000 nM and 47.
For the compound `N#Cc1ccc2c(c1)CNC(CF)C2` (stereo not given), the Selectivity in experiment [1] amounted to 420.
For the compound `FCC1Cc2ccc(Br)cc2CN1` (stereo not given), in experiment [1], the Selectivity was 10.
In the case of `FC1CNCc2cc(Br)ccc2C1` (stereo not given), the inhibition constant (Ki) in experiment [2] amounted to 49000 nM; in experiment [3] it was 390 nM. In experiment [1], the Selectivity came out at 130.

As a reminder, the Ki is the dissociation constant of the complex between target and ligand, obtained from inhibition or displacement.
